The source made the active and inactive calls. No cut-off for these calls is given here.

The test system of assay [1] is Rattus norvegicus. Kind of assay: Effect on bone calcium mobilization in weanling Sprague-Dawley rat assessed as serum calcium level at 87 pmol/day administered as 4 consecutive daily doses measured 24 hrs after last dose relative to control. The assay is classed as functional. In a few lines:
(§1)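 Rats switched to a 0.47% Ca diet for 1 week, then 0.02% Ca diet for 2 weeks. Dosing started in the final week on the 0.02% Ca diet: four consecutive intraperitoneal doses about 24 h apart. Blood taken from the severed neck 24 h after the last dose. Serum calcium measured as the index of bone calcium mobilization.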

The test system of assay [2] is Rattus norvegicus. Description: Effect on intestinal calcium transport in weanling Sprague-Dawley rat assessed as increase in ratio of serosal to mucosal calcium level at 32 pmol/day administered as 4 consecutive daily doses measured 24 hrs after last dose relative to control. The assay is classed as functional. In a few lines:
(§2)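 Same rats, on 0.47% Ca diet for 1 week, then 0.02% Ca for 2 weeks. Four intraperitoneal doses about 24 h apart were given during the last week. 24 h after the final dose, the first 10 cm of intestine was taken for calcium transport measurement by the everted gut sac method.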

For assay [3], the system named is Rattus norvegicus. Description: Effect on bone calcium mobilization in weanling Sprague-Dawley rat assessed as serum calcium level at 780 pmol/day administered as 4 consecutive daily doses measured 24 hrs after last dose relative to control. The assay is classed as functional. In a few lines: as §1
Assay [4] concerns Rattus norvegicus. Kind of assay: Effect on intestinal calcium transport in weanling Sprague-Dawley rat assessed as increase in ratio of serosal to mucosal calcium level at 87 pmol/day administered as 4 consecutive daily doses measured 24 hrs after last dose relative to control. Format: functional. The method in brief: as §2
Assay [5] addresses T1, Vitamin D3 receptor (Rattus norvegicus) (UniProt P13053).
T1 sequence (whole entry): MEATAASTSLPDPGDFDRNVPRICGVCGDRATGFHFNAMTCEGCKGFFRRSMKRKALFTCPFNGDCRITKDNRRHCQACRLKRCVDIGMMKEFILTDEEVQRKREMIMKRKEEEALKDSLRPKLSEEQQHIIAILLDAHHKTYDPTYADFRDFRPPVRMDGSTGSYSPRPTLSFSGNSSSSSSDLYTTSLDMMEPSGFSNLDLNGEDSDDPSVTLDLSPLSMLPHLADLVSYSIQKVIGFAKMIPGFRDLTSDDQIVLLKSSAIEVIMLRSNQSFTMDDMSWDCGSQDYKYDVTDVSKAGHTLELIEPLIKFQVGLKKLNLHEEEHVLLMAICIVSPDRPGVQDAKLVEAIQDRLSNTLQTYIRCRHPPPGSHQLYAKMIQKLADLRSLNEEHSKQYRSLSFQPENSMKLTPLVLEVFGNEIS
Kind of assay: Ratio of 1alpha,25-dihydroxyvitamin D3 Ki to compound Ki for full length recombinant rat vitamin D receptor by scintillation counting analysis. The method in brief:
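Competitive binding against radiolabeled 1α,25-(OH)2D3 at 1 nM, with Kd of 0.2 nM used in Ki derivation from dose–response curves. Duplicate runs on two separate occasions. Reported as the average ratio of 1α,25-(OH)2D3 Ki to analogue Ki.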

The next assay deals with HL-60. Kind of assay: Ratio of 1alpha,25-dihydroxyvitamin D3 ED50 to compound ED50 for induction of human HL60 promyelocytes differentiation to monocytes after 4 days by NBT reduction assay. Format: functional. In a few lines:
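HL-60 promyelocyte-to-monocyte differentiation scored as percentage of cells reducing nitro blue tetrazolium. Run in duplicate, repeated twice. ED50, the concentration giving 50% maturation, taken from dose–response curves; expressed as the average ratio of 1α,25-(OH)2D3 ED50 to analogue ED50.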

Assay [6] has as its system Rattus norvegicus. Kind of assay: Effect on bone calcium mobilization in weanling Sprague-Dawley rat assessed as serum calcium level at 32 pmol/day administered as 4 consecutive daily doses measured 24 hrs after last dose relative to control. Format: functional. The method in brief: as §1
Assay [7] deals with Rattus norvegicus. Description: Effect on intestinal calcium transport in weanling Sprague-Dawley rat assessed as increase in ratio of serosal to mucosal calcium level at 780 pmol/day administered as 4 consecutive daily doses measured 24 hrs after last dose relative to control. Format: functional. In a few lines:
as §2

The test system of assay [8] is Rattus norvegicus. Description: Effect on bone calcium mobilization in weanling Sprague-Dawley rat assessed as serum calcium level at 7020 pmol/day administered as 4 consecutive daily doses measured 24 hrs after last dose relative to control. The assay is classed as functional. In a few lines: as §1
Assay [9] addresses T1, Vitamin D3 receptor (Rattus norvegicus). Description: Ratio of 1alpha,25-dihydroxyvitamin D3 ED50 to compound ED50 for VDR-mediated 24-hydroxylase gene expression in rat ROS 17/2.8 cells after 16 hrs by luciferase reprter assay. Format: cell-based. In a few lines: (§3)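 Rat osteosarcoma cells stably transfected with a 24-hydroxylase gene reporter plasmid; luciferase activity read across a dose range. ED50 is the concentration raising luciferase activity by 50%, taken from dose–response curves. Ratio line reports 1α,25-(OH)2D3 ED50 divided by analogue ED50.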

For assay [10], the system named is Rattus norvegicus. Kind of assay: Effect on intestinal calcium transport in weanling Sprague-Dawley rat assessed as increase in ratio of serosal to mucosal calcium level at 7020 pmol/day administered as 4 consecutive daily doses measured 24 hrs after last dose relative to control. Format: functional. In a few lines: as §2
Assay [11] has as its system Rattus norvegicus. Kind of assay: Effect on intestinal calcium transport in weanling Sprague-Dawley rat assessed as increase in ratio of serosal to mucosal calcium level at 260 pmol/day administered as 4 consecutive daily doses measured 24 hrs after last dose relative to control. Format: functional. In a few lines:
as §2

Assay [12] concerns the target T1, Vitamin D3 receptor (Rattus norvegicus). Description: Induction of VDR transcriptional activity assessed as activation of 24-hydroxylase gene expression in rat ROS 17/2.8 cells after 16 hrs by luciferase reprter assay. Format: cell-based. In a few lines: as §3
For assay [13], the system named is Rattus norvegicus. Kind of assay: Effect on bone calcium mobilization in weanling Sprague-Dawley rat assessed as serum calcium level at 260 pmol/day administered as 4 consecutive daily doses measured 24 hrs after last dose relative to control. Format: functional. The method in brief: as §1
The test system of assay [14] is Rattus norvegicus. Kind of assay: Effect on intestinal calcium transport in weanling Sprague-Dawley rat assessed as increase in ratio of serosal to mucosal calcium level at 2340 pmol/day administered as 4 consecutive daily doses measured 24 hrs after last dose relative to control. Format: functional. In a few lines:
as §2

Assay [15] has as its system Rattus norvegicus. Description: Effect on bone calcium mobilization in weanling Sprague-Dawley rat assessed as serum calcium level at 2340 pmol/day administered as 4 consecutive daily doses measured 24 hrs after last dose relative to control. The assay is classed as functional. In a few lines:
as §1

The subject of assay [16] is Rattus norvegicus. Kind of assay: Effect on bone calcium mobilization in weanling Sprague-Dawley rat assessed as serum calcium level at 16 pmol/day administered as 4 consecutive daily doses measured 24 hrs after last dose relative to control. The assay is classed as functional. In a few lines:
as §1

In assay [17] the test system is Rattus norvegicus. Kind of assay: Effect on intestinal calcium transport in weanling Sprague-Dawley rat assessed as increase in ratio of serosal to mucosal calcium level at 16 pmol/day administered as 4 consecutive daily doses measured 24 hrs after last dose relative to control. Format: functional. In a few lines: as §2

`C=C1/C(=C\C=C2/CCC[C@]3(C)[C@@H]([C@H](C)CCCC(C)(C)O)CC[C@@H]23)C[C@@H](O)C(=C)[C@@H]1O`: the Activity in the assay on Rattus norvegicus [1] turned out to be 2.2 mg/dL; in the assay on Rattus norvegicus [3] it was 5 mg/dL; in the assay with Rattus norvegicus [6] it was 1.4 mg/dL; in the assay on Rattus norvegicus [8] it was 7.3 mg/dL. For the same compound, the Ratio with Rattus norvegicus [2] was 2.4; with Rattus norvegicus [4], 5.1; in the assay with Rattus norvegicus [7], 5.2; with Rattus norvegicus [10], 9.2. In assay [5], the Ratio Ki worked out at 1.4. Moreover, the “Ratio ED50” value in the assay on HL-60 stood at 0.7; in [9], 1.

Take `C=C1/C(=C/C=C2\CCC[C@]3(C)[C@@H]([C@@H](C)CCCC(C)(C)O)CC[C@@H]23)C[C@@H](O)C(=C)[C@@H]1O`: the Activity is 0.6 mg/dL in the assay on Rattus norvegicus [1], 4 mg/dL in the assay with Rattus norvegicus [3], 1.2 mg/dL in the assay on Rattus norvegicus [13] and 0 mg/dL in the assay with Rattus norvegicus [6]. For the same compound, the Ratio with Rattus norvegicus [11] was 2.6; in the assay on Rattus norvegicus [2], 0.9; in the assay on Rattus norvegicus [4] it was 2.9; with Rattus norvegicus [7], 4.5. In assay [12], the result was Active. Moreover, the Ratio Ki in assay [5] turned out to be 1.1. Further, the “Ratio ED50” value with HL-60 came out at 20; in assay [9], 5.

In the case of `C=C1/C(=C/C=C2\CCC[C@]3(C)[C@@H]([C@H](C)CCCC(C)(C)O)CC[C@@H]23)C[C@@H](O)C(=C)[C@@H]1O`, the Activity with Rattus norvegicus [1] stood at 0.5 mg/dL; in the assay on Rattus norvegicus [3], 1.3 mg/dL; in the assay on Rattus norvegicus [6], 0.3 mg/dL; with Rattus norvegicus [15], 2.2 mg/dL; with Rattus norvegicus [8] it was 2.2 mg/dL. Moreover, the Ratio amounted to 2.3 in the assay with Rattus norvegicus [2]; 2.1 with Rattus norvegicus [4]; 3 in the assay with Rattus norvegicus [14]; 1.2 in the assay on Rattus norvegicus [7]; 3.2 with Rattus norvegicus [10]. Besides, the Ratio Ki in assay [5] turned out to be 2.5. Further, the “Ratio ED50” value was 0.4 in the assay with HL-60 and 1 in [9].

Take `C=C1/C(=C\C=C2/CCC[C@]3(C)[C@@H]([C@@H](C)CCCC(C)C)CC[C@@H]23)C[C@@H](O)C(=C)[C@@H]1O`: the Activity in the assay on Rattus norvegicus [1] was 0.4 mg/dL; with Rattus norvegicus [3] it was 3.3 mg/dL; in assay [12], “Dose-dependent effect”; in the assay with Rattus norvegicus [8], 4.8 mg/dL. In addition, the Ratio Ki in assay [5] turned out to be 0.01. The “Ratio ED50” value was 0.7 in the assay on HL-60 and 0.07 in assay [9].

As for `C=C1/C(=C\C=C2/CCC[C@]3(C)[C@@H]([C@H](C)CCCC(C)(C)O)CC[C@@H]23)C[C@@H](O)C[C@@H]1O` [CALCITRIOL], the Activity in the assay with Rattus norvegicus [1] turned out to be 0.3 mg/dL; with Rattus norvegicus [3] it was 2.1 mg/dL. Further, the result in [12] was Active. For the same compound, the Ratio in the assay on Rattus norvegicus [4] came to 3.1; in the assay with Rattus norvegicus [7], 1.9.

Take `C=C1/C(=C\C=C2/CCC[C@]3(C)[C@@H]([C@@H](C)CCCC(C)(C)O)CC[C@@H]23)C[C@@H](O)C(=C)[C@@H]1O`: the Activity in the assay with Rattus norvegicus [16] was determined as 0.7 mg/dL; with Rattus norvegicus [1], 2.8 mg/dL; in the assay on Rattus norvegicus [3], 5.9 mg/dL; in the assay with Rattus norvegicus [13], 3.4 mg/dL; in the assay on Rattus norvegicus [6] it was 1.1 mg/dL; with Rattus norvegicus [8], 6 mg/dL. The Ratio stood at 5 in the assay with Rattus norvegicus [11]; 5 in the assay on Rattus norvegicus [2]; 5.4 in the assay with Rattus norvegicus [4]; 3 in the assay on Rattus norvegicus [17]; 9.3 with Rattus norvegicus [7]; 7.3 in the assay with Rattus norvegicus [10]. In addition, the outcome in assay [12] was Active. Besides, in assay [5], the Ratio Ki was determined as 1.1. The “Ratio ED50” value was determined as 29 in the assay on HL-60 and 10 in assay [9].

In the case of `C=C1/C(=C\C=C2/CCC[C@]3(C)[C@@H]([C@H](C)CCCC(C)C)CC[C@@H]23)C[C@@H](O)C(=C)[C@@H]1O`, the Activity was 0.9 mg/dL with Rattus norvegicus [1], 3.8 mg/dL in the assay with Rattus norvegicus [3], “Dose-dependent effect” in [12] and 6 mg/dL in the assay on Rattus norvegicus [8]. Also, the Ratio is recorded as 4.6 in the assay on Rattus norvegicus [4], 5.8 in the assay with Rattus norvegicus [7] and 6 in the assay with Rattus norvegicus [10]. In addition, the Ratio Ki in assay [5] is 0.01. Moreover, the “Ratio ED50” value (in the assay on HL-60; in assay [9]) was 0.07 in each case.

`C=C1[C@H](O)CC(=C/C=C2\CCC[C@]3(C)[C@@H]([C@@H](C)CCCC(C)(C)O)CC[C@@H]23)C[C@H]1O` [DP001]: the Ratio Ki in assay [5] came to 1. Also, the results for the “Ratio ED50” value (in the assay with HL-60; in [9]) were 25 and 29, respectively.

The values are drawn from ChEMBL document CHEMBL3745687, “Synthesis and Biological Activity of 2-Methylene Analogues of Calcitriol and Related Compounds” (2015).
